# Measurements pooled from the literature.
# Protocols differ between the studies behind these lines.
# Target: Serine/threonine-protein kinase TAO1 (TAOK1, Homo sapiens, UniProt Q7L7X3)
# One construct used (Q7L7X3 1-1001): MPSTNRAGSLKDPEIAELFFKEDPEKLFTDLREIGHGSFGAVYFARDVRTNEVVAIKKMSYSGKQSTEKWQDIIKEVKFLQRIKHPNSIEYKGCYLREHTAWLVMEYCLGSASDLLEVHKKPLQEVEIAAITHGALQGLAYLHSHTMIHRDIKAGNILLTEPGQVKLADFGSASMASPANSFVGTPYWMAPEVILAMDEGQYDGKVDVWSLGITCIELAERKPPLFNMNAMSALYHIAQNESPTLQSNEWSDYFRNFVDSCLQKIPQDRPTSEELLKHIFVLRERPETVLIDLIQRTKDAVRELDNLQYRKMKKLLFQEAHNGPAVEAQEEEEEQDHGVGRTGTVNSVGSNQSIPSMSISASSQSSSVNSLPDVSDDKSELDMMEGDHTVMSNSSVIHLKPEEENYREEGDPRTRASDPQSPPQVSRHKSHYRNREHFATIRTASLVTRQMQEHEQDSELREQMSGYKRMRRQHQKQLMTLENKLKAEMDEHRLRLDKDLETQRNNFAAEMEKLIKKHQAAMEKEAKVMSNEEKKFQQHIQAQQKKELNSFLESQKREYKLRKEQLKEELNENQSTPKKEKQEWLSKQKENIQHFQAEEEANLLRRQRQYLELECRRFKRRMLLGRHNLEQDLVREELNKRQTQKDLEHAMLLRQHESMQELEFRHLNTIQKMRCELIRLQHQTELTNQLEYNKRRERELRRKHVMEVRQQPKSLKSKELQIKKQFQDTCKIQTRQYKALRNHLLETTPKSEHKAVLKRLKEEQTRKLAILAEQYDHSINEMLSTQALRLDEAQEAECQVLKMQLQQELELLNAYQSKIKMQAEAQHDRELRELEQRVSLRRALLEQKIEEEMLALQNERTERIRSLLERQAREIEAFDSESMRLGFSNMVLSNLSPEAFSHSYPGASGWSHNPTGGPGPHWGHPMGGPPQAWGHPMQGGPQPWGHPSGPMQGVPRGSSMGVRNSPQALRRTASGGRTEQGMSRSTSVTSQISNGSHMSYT
SMILES,read-out,mode,technique,concentration,endpoint,value
O=C1Nc2ccc(Cl)cc2C1=Cc1cc(Cl)c(O)c(Cl)c1,cell-free assay,,,0.5 µM,remaining signal,71.6%
COc1cc(/C=C/C(=O)CC(=O)/C=C/c2ccc(O)c(OC)c2)ccc1O,enzyme activity,inhibitor,,1 µM,activity vs control,84%
O=C(Nc1cccnn1)N1CC(C/C=C/c2cncc(Oc3ccc(C(F)(F)F)cn3)n2)C1,cell-free assay,,competition with immobilised ligand,1 µM,remaining binding,91%
N#CCCc1ccc2c(c1)-c1[nH]c3ccc([N+](=O)[O-])cc3c1CC(=O)N2,cell-free assay,,,0.5 µM,remaining signal,73.1%
COc1ccc2cc(OCC3(C(=O)O)CN(C(=O)c4ccc(F)cc4)C3)ccc2c1,cell-free assay,,competition with immobilised ligand,1 µM,remaining binding,100%
FC(F)(F)Oc1cccc(-c2cnc3ccc(-c4ccncc4)nn23)c1,enzyme activity,inhibitor,radiometric,1 µM,activity vs control,83%
CCCOc1ccc(OC)c(F)c1C(=O)c1ccc(C(=O)N[C@@H]2CNC[C@H]2NC(=O)c2ccc3[nH]ncc3c2)cc1,enzyme activity,inhibitor,,10 µM,remaining activity,74%
COc1cc(Cl)c(C(=O)N[C@@H](CN[C@H]2CC[C@@H](N)CC2)Cc2ccc(C#N)cc2)cc1-c1ccc(CN[C@H](C)c2ccc(C)cc2)o1,enzyme activity,inhibitor,,1 µM,remaining activity,97%
Oc1cccc(-c2nc(N3CCOCC3)c3oc4ncccc4c3n2)c1,enzyme activity,inhibitor,,10 µM,remaining activity,84%
COc1cc(Nc2cnc(C#N)c(O[C@H](C)CN(C)C)n2)ncc1-c1cnn(C)c1,enzyme activity,inhibitor,radiometric,1 µM,remaining activity,87%
O=C(Nc1cnn(-c2csc(C(=O)NC3COC3)c2)c1)Nc1c(F)cccc1Cl,enzyme activity,inhibitor,,5 µM,remaining activity,90.6%
CN(C)C(=O)Cn1cc(-c2nc(C3(c4ccc(-c5cnc(N)nc5)cc4)CC3)no2)cn1,cell-free assay,,competition with immobilised ligand,1 µM,remaining binding,86%
Cc1sc(C(=O)NC2COC2)cc1-n1cc(NC(=O)Nc2c(F)cccc2Cl)cn1,enzyme activity,inhibitor,,10 µM,remaining activity,108%
Nc1ncnc2occ(-c3ccc(NC(=O)Nc4cc(C(F)(F)F)ccc4F)cc3)c12,cell-free assay,inhibitor,,20 µM,remaining signal,0.3%
CCN(CC)c1ccc(C2=NNC(=O)CC2C)cc1[N+](=O)[O-] (stereo not drawn),enzyme activity,inhibitor,,10 µM,remaining activity,115%
Cc1c(C(=O)O)cc(-c2ccc(C3CCNCC3)cc2)c2ccc(-c3ccc(C(F)(F)F)cc3)cc12,binding,,competition with immobilised ligand,1 µM,remaining binding,100%
Cc1cnc(NC2CCOCC2)nc1-n1cnc(C(=O)NC(CN)c2cc(F)cc(Cl)c2)c1 (stereo not drawn),enzyme activity,inhibitor,radiometric,1 µM,remaining activity,67%
Cc1cc(C)c(-n2ccn3nc(-c4cccnc4)cc23)cc1NC(=O)c1cc(C#N)cc(S(F)(F)(F)(F)F)c1,cell-free assay,,competition with immobilised ligand,0.1 µM,remaining binding,45.2%
Clc1ccc(Nc2nnc(Cc3ccncc3)c3ccccc23)cc1,cell-free assay,,,0.5 µM,remaining signal,98.7%
CC(C)(O)[C@H]1CC[C@H](Nc2ccc3ncc(-c4cccc(C(F)(F)F)c4)n3n2)CC1,enzyme activity,inhibitor,,1 µM,remaining activity,82.6%
CO[C@@H](C)c1c(Nc2ccc([C@H](N(C)C(=O)C3CCS(=O)(=O)CC3)C(F)(F)F)cc2)cnc2cc(Cl)nn12,cell-free assay,,competition with immobilised ligand,1 µM,remaining binding,100%
